In ChEMBL document CHEMBL1154198, “Chemical genetics of Plasmodium falciparum” (Nature, 2010) one finds EC50 data, which are given here for 6 molecules.

pEC50: −log10 of the molar value. Bounds are passed on as bounds.

The test system of data set [1] is Plasmodium falciparum. In words: ST_JUDE: Plasmodium falciparum 3D7 EC50 (uM) as measured by SYBR green dye. Type of data set: functional, organism-based.
For data set [2], the system named is Plasmodium falciparum. In words: ST_JUDE: Plasmodium falciparum K1 EC50 (uM) as measured by SYBR green dye. Type of data set: functional, organism-based.
Data set [3] concerns Plasmodium falciparum. In words: ST_JUDE: Cytotoxicity against Plasmodium falciparum 3D7. It counts as functional, organism-based. An outline of the steps:
(§1)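 Asexual P. falciparum grown in human erythrocytes, exposed to compounds for 72 h, and growth read as the DNA quantity in treated versus control cultures. Dose-response run at 12 concentrations from 10 μM to 5 nM.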

Data set [4] has as its system Plasmodium falciparum. In words: ST_JUDE: Cytotoxicity against Plasmodium falciparum K1. Type of data set: functional, organism-based. An outline of the steps: as §1
Data set [5] relates to Plasmodium falciparum. In words: ST_JUDE: Cytotoxicity against Plasmodium falciparum V1/S. Type of data set: functional, organism-based.
A further data set concerns Toxoplasma gondii. In words: ST_JUDE: Growth inhibition of to Toxoplasma gondii, in human U-2OS cells, as measured by luciferase. It counts as functional, organism-based. The note with it: RH, U2OS. The gist of the method:
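T. gondii parasites engineered to express luciferase; drug sensitivity read by luminescence.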

For the next data set, the system named is Trypanosoma brucei. In words: ST_JUDE: Cytotoxicity using luciferase to measure ATP as an indicator of the viability of Trypanosoma brucei. It counts as functional, organism-based.
The next data set relates to Leishmania major. The data set is described as follows: ST_JUDE: Cytotoxicity using Alamar Blue to measure viability of Leishmania major. It counts as functional, organism-based. An outline of the steps:
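L. major promastigotes; drug susceptibility read with Alamar Blue.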

Data set [6] is described as follows: ST_JUDE: Cytotoxicity using luciferase to measure ATP as an indicator of the viability of human foreskin fibroblast cells (BJ). Type of data set: toxicity, cell-based.
The nature of data set [7]: ST_JUDE: Cytotoxicity using luciferase to measure ATP as an indicator of the viability of human epithelial hepatocellular carcinoma cells (HepG2). It counts as toxicity, cell-based.
The nature of data set [8]: ST_JUDE: Cytotoxicity using luciferase to measure ATP as an indicator of the viability of human epithelial embryonic kidney cells (HEK293). Type of data set: toxicity, cell-based.
Data set [9] in a line: ST_JUDE: Cytotoxicity using luciferase to measure ATP as an indicator of the viability of human Burkitt''s lymphoma lymphoblast cells (Raji). It counts as toxicity, cell-based.
For data set [10], the system named is Plasmodium falciparum. In words: ST_JUDE: Cytotoxicity against Plasmodium falciparum Dd2. Type of data set: functional, organism-based.
In data set [11] the test system is Plasmodium falciparum. The data set is described as follows: ST_JUDE: Cytotoxicity against Plasmodium falciparum W2. Type of data set: functional, organism-based.
Data set [12] deals with Plasmodium falciparum. The data set is described as follows: ST_JUDE: Cytotoxicity against Plasmodium falciparum SB-A6. Type of data set: functional, organism-based.
For data set [13], the system named is Plasmodium falciparum. In words: ST_JUDE: Cytotoxicity against Plasmodium falciparum D10 transfected with yeast DHOD. It counts as functional, organism-based.

What is called pEC50 is −log10 of the EC50, conventionally taken in molar units. For the molecule `Cc1ccc(C)c(N2CCN(Cc3cc(Cl)ccc3O)CC2)c1`, the pEC50 in the data set with Plasmodium falciparum [1] was 6.14; in the data set on Plasmodium falciparum [2], 6.58; with Plasmodium falciparum [3], 6.30; in the data set on Plasmodium falciparum [4], 6.71; in the data set on Plasmodium falciparum [5], 6.48; with Toxoplasma gondii, under 4.71. The negative logarithm of the EC50 (pEC50) was under 4.46 with Trypanosoma brucei; under 4.81 in the data set with Leishmania major; under 4.45 in [6]; under 4.45 in data set [7]; under 4.45 in data set [8]; under 4.45 in [9]. Further, the pEC50 in the data set on Plasmodium falciparum [10] is 6.49; in the data set on Plasmodium falciparum [11], 5.99; in the data set with Plasmodium falciparum [12], 6.27; in the data set with Plasmodium falciparum [13], 6.26.
As to `COc1ccccc1C1CC2=NC(C)=C(C(=O)OC(C)C)C(c3ccc(Cl)cc3)C2=C(O)C1` (stereo unspecified), the pEC50 in the data set on Plasmodium falciparum [1] was 5.89; in the data set on Plasmodium falciparum [2], 6.16; with Plasmodium falciparum [3] it was 5.99; with Plasmodium falciparum [4] it was 6.19; in the data set on Plasmodium falciparum [5], 6.07; in the data set with Toxoplasma gondii, under 4.79. Besides, the pEC50 in the data set with Trypanosoma brucei was 6.17; in the data set on Leishmania major, under 4.89; in data set [6] it was under 4.52; in [7] it was under 4.52; in [8] it was under 4.52; in data set [9] it was under 4.52. For the same molecule, the pEC50 in the data set with Plasmodium falciparum [10] is 5.96; with Plasmodium falciparum [11], under 5.11; with Plasmodium falciparum [12], 6.12; with Plasmodium falciparum [13], 6.11.
With `CCO/C(O)=C1\C(C)=NC2=C(C(=O)CC(c3ccc(OC)c(OC)c3)C2)C1c1ccc([N+](=O)[O-])cc1` (stereo unspecified), the pEC50 is 6.75 with Plasmodium falciparum [1]; 6.92 in the data set on Plasmodium falciparum [2]; 6.77 in the data set with Plasmodium falciparum [3]; 6.57 in the data set with Plasmodium falciparum [4]; 6.22 in the data set on Plasmodium falciparum [5]; under 4.62 in the data set with Toxoplasma gondii. Also, the pEC50 is 5.08 in the data set with Trypanosoma brucei; under 4.73 with Leishmania major; under 4.36 in data set [6]; under 4.36 in data set [7]; under 4.36 in data set [8]; under 4.36 in [9]. Besides, the pEC50 is 6.22 in the data set with Plasmodium falciparum [10], 6.62 with Plasmodium falciparum [11], 6.64 with Plasmodium falciparum [12] and 6.57 in the data set on Plasmodium falciparum [13].
For `CCCO/C(O)=C1\C(C)=NC2=C(C(=O)CC(c3ccc(OC)cc3)C2)C1c1ccc([N+](=O)[O-])cc1` (stereo unspecified), the pEC50 in the data set on Plasmodium falciparum [1] is 6.19; in the data set on Plasmodium falciparum [2], 5.97; in the data set on Plasmodium falciparum [3] it was 5.52; in the data set on Plasmodium falciparum [4] it was 5.97; with Plasmodium falciparum [5] it was 5.83; in the data set with Toxoplasma gondii it was under 4.61. Also, the pEC50 is 5.16 in the data set on Trypanosoma brucei; under 4.71 with Leishmania major; under 4.34 in [6]; under 4.34 in data set [7]; under 4.34 in data set [8]; under 4.34 in data set [9]. Further, the pEC50 with Plasmodium falciparum [10] is 5.80; in the data set on Plasmodium falciparum [11], under 4.93; in the data set on Plasmodium falciparum [12] it was 5.99; in the data set with Plasmodium falciparum [13] it was 5.81.
Regarding `CCc1ccc(Nc2cc(C)c3ccc(O)cc3n2)cc1`, the pEC50 with Plasmodium falciparum [1] was 6.14; with Plasmodium falciparum [2], 6.90; in the data set with Plasmodium falciparum [3], 6.20; with Plasmodium falciparum [4] it was 6.72; with Plasmodium falciparum [5] it was 6.74; with Toxoplasma gondii, under 4.62. The pEC50 in the data set with Trypanosoma brucei was under 4.38; in the data set with Leishmania major it was under 4.73; in data set [6], under 4.36; in data set [7] it was 4.63; in data set [8] it was under 4.36; in data set [9], 4.51. The pEC50 in the data set on Plasmodium falciparum [10] is 6.11; in the data set on Plasmodium falciparum [11] it was 6.15; in the data set with Plasmodium falciparum [12], 6.08; in the data set on Plasmodium falciparum [13], 6.23.
On to `CCCCn1c(=N)n(CC(O)c2ccc(Br)cc2)c2ccccc21` (stereo unspecified), for which the pEC50 is 5.98 with Plasmodium falciparum [1]; 6.41 in the data set on Plasmodium falciparum [2]; 5.70 in the data set on Plasmodium falciparum [3]; 5.87 in the data set on Plasmodium falciparum [4]; 5.95 with Plasmodium falciparum [5]; under 4.62 with Toxoplasma gondii. Moreover, the pEC50 with Trypanosoma brucei is 5.21; with Leishmania major, under 4.73; in [6], under 4.36; in data set [7], 4.72; in [8] it was under 4.36; in [9], 4.48. Further, the negative-log EC50 (pEC50) in the data set with Plasmodium falciparum [10] was 6.06; with Plasmodium falciparum [11], 6.20; in the data set on Plasmodium falciparum [12], 5.58; with Plasmodium falciparum [13] it was 5.25.
